This passage reports B-score results from PubChem BioAssay AID2237 (Johns Hopkins Ion Channel Center, 2010).

Out of some 310,000 compounds screened, about 1,500 (0.48%) were called active. This is one part of a sample in which actives are shown more often than they occur.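 How the source made its calls: active means B-score above 5 SD of library B-scores, and initial fluorescence ratio not above library mean plus 5 SD; inactive means the rest.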

Sequence of Short transient receptor potential channel 4 (Mus musculus) (Q9QUQ5 whole entry, looked up): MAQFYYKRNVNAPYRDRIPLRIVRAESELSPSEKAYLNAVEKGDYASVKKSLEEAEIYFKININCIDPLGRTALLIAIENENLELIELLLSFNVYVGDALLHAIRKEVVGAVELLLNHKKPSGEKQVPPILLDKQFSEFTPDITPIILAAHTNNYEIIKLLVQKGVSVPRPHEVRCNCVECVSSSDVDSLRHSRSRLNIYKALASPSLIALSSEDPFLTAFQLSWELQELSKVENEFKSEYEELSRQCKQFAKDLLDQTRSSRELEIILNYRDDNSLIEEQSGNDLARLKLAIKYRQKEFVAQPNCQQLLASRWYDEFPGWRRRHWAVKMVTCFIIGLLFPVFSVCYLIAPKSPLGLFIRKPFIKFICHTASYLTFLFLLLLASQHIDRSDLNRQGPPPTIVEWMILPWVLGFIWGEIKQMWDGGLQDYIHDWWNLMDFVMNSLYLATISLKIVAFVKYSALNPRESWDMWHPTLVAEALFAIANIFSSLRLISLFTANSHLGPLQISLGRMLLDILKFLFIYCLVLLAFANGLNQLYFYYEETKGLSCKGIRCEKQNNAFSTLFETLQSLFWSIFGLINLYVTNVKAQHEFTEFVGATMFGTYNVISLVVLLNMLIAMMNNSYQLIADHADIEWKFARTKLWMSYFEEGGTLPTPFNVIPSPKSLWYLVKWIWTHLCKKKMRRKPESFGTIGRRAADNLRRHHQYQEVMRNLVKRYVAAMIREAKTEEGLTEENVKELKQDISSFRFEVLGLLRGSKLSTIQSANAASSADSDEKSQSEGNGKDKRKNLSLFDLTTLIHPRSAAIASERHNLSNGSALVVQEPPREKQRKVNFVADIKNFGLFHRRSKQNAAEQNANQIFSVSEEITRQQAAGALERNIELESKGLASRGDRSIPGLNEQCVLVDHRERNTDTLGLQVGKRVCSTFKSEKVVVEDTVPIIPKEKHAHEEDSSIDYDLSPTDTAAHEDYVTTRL

The experiment concerns the target Short transient receptor potential channel 4 (Mus musculus) (UniProt Q9QUQ5). Kind of experiment: activators of mouse TRPC4 channel, primary screen, Fluo4 calcium, HEK293 TRPC4beta/mu-opioid cells (AID 2237).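 On B-score: positive B-score marks a calcium rise read as TRPC4 activation.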 Particulars: Fluo4 calcium fluorescence, at 10 µM; active compounds read high. The gist of the method:
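Technique: kinetic Fluo4 calcium fluorescence; Test system: TRPC4beta and mu-opioid receptor HEK293 stable cells; Measure: B-scored integrated calcium fluorescence ratio; Benchmarks: low control buffer alone, high control maximal DAMGO; Schedule: 45 min room-temperature Fluo4 loading, 110 s read.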
For the molecule `CC(=O)N(C1=NCCCS1)c1ccccc1F`, the B-score is 44 (active).
In the case of `CC(=C1C(=O)c2ccccc2C1=O)N1CCN(CCN=Cc2c(O)n(C)c(=O)n(C)c2=O)CC1` it was “inactive”.
In the case of `COc1ccc(N=Cc2c(O)n(C)c(=O)[nH]c2=O)cc1` it was “inactive”.
As to `CC(=NC1CCN(Cc2ccccc2)CC1)c1c(O)n(C)c(=O)n(C)c1=O`, the B-score entry was “inactive”.
Take `c1ccc2sc(C3CCCNC3)nc2c1` (stereo not given): the B-score was 159 (active).
In the case of `COc1ccc2c(c1O)-c1cccc3c1[C@@H](C2)N(C)CC3` it was “inactive”; in that of `CCN1CCN(c2nc3c(c(=O)[nH]2)CCC3)CC1`, “inactive”.
Regarding `COc1cc(OC)cc(C2(C#N)CCN(C)CC2)c1`, the B-score entry is “inactive”.
In the case of `c1cncc(CNCCc2c[nH]c3ccccc23)c1`, the B-score entry was “inactive”.
As for `Cn1c(C(=O)N2CCC(C(=O)N3CCC4(CC3)OCCO4)CC2)cc2sccc21`, the B-score entry is “inactive”.
As to `CCCCC(=O)N/N=C/c1c(O)n(CC)c(=S)n(CC)c1=O`, the B-score was 103 (active).
The value for `CC1C2Cn3c(nc4ccccc43)C1N(C)O2` (stereo not given) was “inactive”.
In the case of `Cc1ccc(CN2CCCC(C(=O)c3ccc4c(c3)OCO4)C2)cc1C` (stereo not given) it was “inactive”; in that of `C/C(=N/O)c1ccc2ccc3ccccc3c2c1`, “inactive”; in that of `c1ccc2sc(N3CCNCC3)nc2c1`, 173 (active).
In the case of `Cc1ccnc(-n2c(C)cc(/C=C3\C(=O)NC(=S)N(C)C3=O)c2C)c1` it was “inactive”; in that of `Cc1nc2ccccc2c(=O)n1-c1ccc(Cl)cc1Cl`, “inactive”; in that of `CCN(CC)C(=O)c1ccc(NC(=O)c2cc(-n3cnnc3)ccc2Cl)cc1`, “inactive”.
`COc1ccccc1N=C1SCCCN1C`: the B-score entry is “inactive”.
In the case of `CSc1ccc(C(=O)C2CCCN(Cc3ccn[nH]3)C2)cc1` (stereo not given) it was 52 (active); in that of `N#Cc1ccc(Cn2cc(C(=O)c3ccco3)c3ccccc32)cc1`, “inactive”; in that of `CN(C)C(=O)Oc1ccc(NC(=O)N2CCOCC2)cc1`, “inactive”.
The value for `c1ccc(CCNC2CCCCCC2)cc1` was “inactive”; that for `Cc1ccc(Cn2nnnc2CN2CCC(n3nnc4ccccc43)CC2)cc1` was “inactive”.
For `O=c1c2ccccc2nc(-c2ccc(Cl)cc2Cl)n1-c1ccncc1`, the B-score entry is “inactive”.
On to `COc1ccccc1C1=NCc2nnc(CSC)n2-c2ccc(Cl)cc21`, for which the B-score result is “inactive”.
In the case of `COC(=O)C1=C(c2cc3ccccc3s2)C[C@@H]2CC[C@H]1N2C(=O)NCCO`, the B-score was 72 (active).
In the case of `CCCCC(=O)N/N=C/c1c(O)n(-c2ccccc2)c(=O)[nH]c1=O` it was “inactive”; in that of `C[N+]1(C)CCOC(O)(c2ccc(-c3ccc(C4(O)C[N+](C)(C)CCO4)cc3)cc2)C1` (stereo not given), “inactive”.
As to `Cc1nc2ccccn2c1P(=S)(N1CCCCC1)N1CCCCC1`, the B-score is 87 (active).
The value for `O=C(c1cc2nc(-c3ccccc3)cc(-c3ccccc3)n2n1)N1CCC2(CC1)OCCO2` was “inactive”; that for `COC(=O)C1=C(c2cc3ccccc3s2)C[C@@H]2CC[C@H]1N2C(=O)NC(C)C` was “inactive”.
As to `CCC1(C)CC(CCNCc2ccc(N(C)C)cc2)(c2ccc(F)cc2)CCO1` (stereo not given), the B-score was 114 (active).
In the case of `COC(=O)C1=C(c2cc3ccccc3s2)C[C@@H]2CC[C@H]1N2C(=O)NCc1cccc2ccccc12`, the B-score entry was “inactive”.
In the case of `c1ccc(CCN2CCC3(CC2)OCCO3)cc1` it was “inactive”; in that of `CCCCC(=O)N/N=C/c1c(O)n(CCC2=CCCCC2)c(=O)[nH]c1=O`, “inactive”.
As for `CCCCCCCCCCCCn1ccc(=N)cc1`, the B-score entry was “inactive”.
As to `CCN(CC)CCOC(=O)c1cc2cc(COC)ccc2o1`, the B-score result was “inactive”.
Consider `COC(=O)C1=C(c2ccccc2)C[C@@H]2CC[C@H]1N2C(=O)N1CCCCC1`, for which the B-score result was “inactive”.
Consider `COc1ccc(CNCCc2c[nH]c3ccccc23)cc1OC`, for which the B-score was 88 (active).
`CN(C)CCN(CC1CCCN(Cc2ccccc2F)C1)C(=O)Cc1ccc(F)c(F)c1` (stereo not given): the B-score result is “inactive”.
In the case of `COc1ccc(C(=O)C2CCCN(Cc3ccc(C)s3)C2)cc1OC` (stereo not given) it was “inactive”; in that of `C=CCN1C(=O)C2(C(C(=O)OCC)=C(N)Oc3c2c(=O)oc2ccccc32)c2ccccc21` (stereo not given), “inactive”; in that of `COc1ccc(CNCCc2ccc3c(c2)OCO3)c(OC)c1OC`, “inactive”.
In the case of `O=C1NC(=O)C(C/C=C/c2ccccc2)C(=O)N1` it was “inactive”.
